Measured values: ChEMBL document CHEMBL4828761, “Development and crystallography-aided SAR studies of multifunctional BuChE inhibitors and 5-HT6R antagonists with β-amyloid anti-aggregation properties” (Eur J Med Chem, 2021)

What follows are molecules tested against Cholinesterase (Homo sapiens, UniProt P06276) (assay: Inhibition of BuChE in human plasma using BTC as substrate at 10 uM preincubated with enzyme for 5 mins followed by substrate addition for 5 mins by Ellman's method relative to control). Conditions: time 10.0 min.
Type: cell-free
Outline: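 Human plasma BuChE at 0.384 U/mL final, with DTNB in 0.1 M phosphate buffer pH 8.0. Compound at 10 µM screened, preincubated 5 min at 36 °C.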

Cholinesterase (Homo sapiens, UniProt P06276), sequence (P06276 whole entry): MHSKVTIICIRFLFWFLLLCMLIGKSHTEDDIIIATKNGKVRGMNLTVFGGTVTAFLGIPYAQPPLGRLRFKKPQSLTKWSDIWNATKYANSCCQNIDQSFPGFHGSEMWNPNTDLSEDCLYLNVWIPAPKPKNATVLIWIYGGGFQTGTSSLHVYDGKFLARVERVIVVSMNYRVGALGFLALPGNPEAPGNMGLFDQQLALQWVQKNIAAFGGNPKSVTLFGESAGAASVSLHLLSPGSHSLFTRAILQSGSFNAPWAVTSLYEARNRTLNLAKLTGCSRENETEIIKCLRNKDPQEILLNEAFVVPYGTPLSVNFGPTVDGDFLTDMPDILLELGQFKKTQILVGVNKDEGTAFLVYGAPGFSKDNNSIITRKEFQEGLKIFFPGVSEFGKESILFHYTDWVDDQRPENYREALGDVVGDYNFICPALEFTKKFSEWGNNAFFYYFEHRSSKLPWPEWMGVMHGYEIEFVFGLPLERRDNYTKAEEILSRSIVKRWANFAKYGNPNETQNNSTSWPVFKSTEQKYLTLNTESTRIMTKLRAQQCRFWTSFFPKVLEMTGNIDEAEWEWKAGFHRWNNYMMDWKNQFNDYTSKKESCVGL

Question: With O=S(=O)(c1ccccc1)n1ccc2c(OCCNCC3CCCNC3)cccc21 (centres undefined) as the molecule, how does the inhibition read?
Answer: The inhibition was under 50%.

Question: Which inhibition does the source give for O=S(=O)(c1ccccc1)n1ccc2c(OCCNCc3ccc4c(c3)OCCO4)cccc21 here?
Answer: The inhibition was under 50%.

Question: CCOc1ccc(CNCCOc2cccc3c2ccn3S(=O)(=O)c2ccccc2)cc1 was tested. Which inhibition did it give?
Answer: The inhibition was under 50%.

Question: How did the inhibition turn out when CC(C)(C)OC(=O)N1CCCC(CNCCOc2cccc3c2[nH]c(=O)n3Cc2ccccc2)C1 (centres undefined) was run?
Answer: The inhibition was under 50%.

Question: Which inhibition does the source give for CN(C)c1cccc(CNCCOc2cccc3c2ccn3S(=O)(=O)c2ccccc2)c1 here?
Answer: Its inhibition is under 50%.

Question: CSc1ccc2c(c1)C(N1CCN(C)CC1)Cc1ccccc1S2 (centres undefined) was tested. Which inhibition did it give?
Answer: Its inhibition is under 50%.

Question: How did the inhibition turn out when CC(=O)Oc1ccc(CNCCOc2cccc3c2CCN3S(=O)(=O)c2ccccc2)cc1 was run?
Answer: Its inhibition is under 50%.

Question: Which inhibition does the source give for O=S(=O)(c1ccccc1)n1ccc2c(OCCNCc3cccc(C(F)(F)F)c3)cccc21 here?
Answer: The inhibition was under 50%.

Question: How did the inhibition turn out when Cc1cccc(CNCCOc2cccc3c2CCN3S(=O)(=O)c2ccccc2)c1 was run?
Answer: The inhibition was under 50%.

Question: Cc1cccc(CNCCOc2cccc3c2ccn3S(=O)(=O)c2cccc3ccccc23)c1 was tested. Which inhibition did it give?
Answer: Its inhibition is under 50%.

Question: For O=S(=O)(c1ccccc1)n1ccc2c(OCCNCc3ccncc3)cccc21, which inhibition is on record?
Answer: Its inhibition is under 50%.

Question: With O=S(=O)(c1ccccc1)n1ccc2c(N3CCN(Cc4ccccc4)CC3)cccc21 as the molecule, how does the inhibition read?
Answer: Its inhibition is under 50%.

Question: COC(=O)c1ccc(CNCCOc2cccc3c2ccn3S(=O)(=O)c2ccccc2)cc1 was tested. Which inhibition did it give?
Answer: Its inhibition is under 50%.

Question: Which inhibition does the source give for COc1cccc(CNCCOc2cccc3c2ccn3S(=O)(=O)c2ccccc2)c1 here?
Answer: The inhibition was under 50%.

Question: How did the inhibition turn out when CC(=O)Oc1ccc(CNCCOc2cccc3c2ccn3S(=O)(=O)c2cccc3ccccc23)cc1 was run?
Answer: Its inhibition is under 50%.

Question: How did the inhibition turn out when Cc1cccc(CNCCOc2cccc3c2ccn3Cc2ccccc2)c1 was run?
Answer: Its inhibition is under 50%.

Question: CN(CCOc1cccc2c1ccn2S(=O)(=O)c1ccccc1)Cc1ccccc1 was tested. Which inhibition did it give?
Answer: Its inhibition is under 50%.

Question: O=S(=O)(c1ccccc1)n1ccc2c(OCCNCc3ccc(F)cc3)cccc21 was tested. Which inhibition did it give?
Answer: Its inhibition is under 50%.

Question: With O=[N+]([O-])c1ccc(CNCCOc2cccc3c2ccn3S(=O)(=O)c2ccccc2)cc1 as the molecule, how does the inhibition read?
Answer: The inhibition was under 50%.

Each molecule was assayed against Cholinesterase (Equus caballus, UniProt P81908) (assay: Inhibition of equine serum BuChE using BTC as substrate preincubated with enzyme for 5 mins followed by substrate addition for 5 mins by Ellman's method). Conditions: not given.
Type: cell-free

Cholinesterase (Equus caballus, UniProt P81908), sequence (P81908 whole entry): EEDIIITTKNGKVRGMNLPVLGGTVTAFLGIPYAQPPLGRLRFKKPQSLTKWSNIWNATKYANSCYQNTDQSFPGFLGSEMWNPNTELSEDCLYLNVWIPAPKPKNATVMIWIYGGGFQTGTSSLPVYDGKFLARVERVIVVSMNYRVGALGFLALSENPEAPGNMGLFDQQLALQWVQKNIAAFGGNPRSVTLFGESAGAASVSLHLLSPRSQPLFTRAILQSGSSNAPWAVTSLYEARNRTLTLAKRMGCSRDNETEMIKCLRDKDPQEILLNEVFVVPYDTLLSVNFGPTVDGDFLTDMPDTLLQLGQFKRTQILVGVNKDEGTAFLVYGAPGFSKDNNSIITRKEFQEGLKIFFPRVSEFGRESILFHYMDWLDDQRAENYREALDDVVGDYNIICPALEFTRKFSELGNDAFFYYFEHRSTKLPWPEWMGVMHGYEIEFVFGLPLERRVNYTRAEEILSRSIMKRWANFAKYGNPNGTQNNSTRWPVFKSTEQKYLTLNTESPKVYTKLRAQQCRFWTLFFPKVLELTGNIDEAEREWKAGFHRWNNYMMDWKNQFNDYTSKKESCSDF

Question: With O=S(=O)(c1ccccc1)n1ccc2c(OCCNCc3cc(Cl)cc(Cl)c3)cccc21 as the molecule, how does the IC50 read?
Answer: The IC50 was 414 nM.

Question: For CC(C)(C)OC(=O)N1CCCC(CNCCOc2cccc3c2ccn3S(=O)(=O)c2cccc3ccccc23)C1 (centres undefined), which IC50 is on record?
Answer: The IC50 was 5.8 nM.

Question: For O=S(=O)(c1ccccc1)n1ccc2c(OCCNCC3CCCNC3)cccc21 (centres undefined), which IC50 is on record?
Answer: Its IC50 is 2260 nM.

Question: O=S(=O)(c1cccc2ccccc12)n1ccc2c(OCCNCc3ccccc3)cccc21 was tested. Which IC50 did it give?
Answer: Its IC50 is 401 nM.

Question: How did the IC50 turn out when O=S(=O)(c1ccccc1)n1ccc2c(OCCNCc3ccc4c(c3)OCCO4)cccc21 was run?
Answer: The IC50 was 2170 nM.

Question: Which IC50 does the source give for CCOc1ccc(CNCCOc2cccc3c2ccn3S(=O)(=O)c2ccccc2)cc1 here?
Answer: Its IC50 is 3300 nM.

Question: How did the IC50 turn out when CC(C)(C)OC(=O)N1CCCC(CNCCOc2cccc3c2[nH]c(=O)n3Cc2ccccc2)C1 (centres undefined) was run?
Answer: The IC50 was 467 nM.

Question: How did the IC50 turn out when CN(C)c1cccc(CNCCOc2cccc3c2ccn3S(=O)(=O)c2ccccc2)c1 was run?
Answer: Its IC50 is 894 nM.

Question: With CC(=O)Oc1ccc(CNCCOc2cccc3c2CCN3S(=O)(=O)c2ccccc2)cc1 as the molecule, how does the IC50 read?
Answer: The IC50 was 660 nM.

Question: Which IC50 does the source give for O=S(=O)(c1ccccc1)n1ccc2c(OCCNCc3cccc(C(F)(F)F)c3)cccc21 here?
Answer: Its IC50 is 2200 nM.

Question: Which IC50 does the source give for Cc1cccc(CNCCOc2cccc3c2CCN3S(=O)(=O)c2ccccc2)c1 here?
Answer: Its IC50 is 2300 nM.

Question: With Cc1cccc(CNCCOc2cccc3c2ccn3S(=O)(=O)c2cccc3ccccc23)c1 as the molecule, how does the IC50 read?
Answer: Its IC50 is 148 nM.

Question: O=S(=O)(c1ccccc1)N1CCc2c(OCCNCc3ccccc3)cccc21 was tested. Which IC50 did it give?
Answer: The IC50 was 1320 nM.

Question: How did the IC50 turn out when COC(=O)c1ccc(CNCCOc2cccc3c2ccn3S(=O)(=O)c2ccccc2)cc1 was run?
Answer: The IC50 was 14300 nM.

Question: COc1cccc(CNCCOc2cccc3c2ccn3S(=O)(=O)c2ccccc2)c1 was tested. Which IC50 did it give?
Answer: The IC50 was 1660 nM.

Question: How did the IC50 turn out when CC(=O)Oc1ccc(CNCCOc2cccc3c2ccn3S(=O)(=O)c2cccc3ccccc23)cc1 was run?
Answer: The IC50 was 261 nM.

Question: How did the IC50 turn out when Cc1cccc(CNCCOc2cccc3c2ccn3Cc2ccccc2)c1 was run?
Answer: The IC50 was 958 nM.

Question: How did the IC50 turn out when CN(CCOc1cccc2c1ccn2S(=O)(=O)c1ccccc1)Cc1ccccc1 was run?
Answer: Its IC50 is 1420 nM.

Question: For O=S(=O)(c1ccccc1)n1ccc2c(OCCNCc3ccc(F)cc3)cccc21, which IC50 is on record?
Answer: Its IC50 is 985 nM.

Question: With O=[N+]([O-])c1ccc(CNCCOc2cccc3c2ccn3S(=O)(=O)c2ccccc2)cc1 as the molecule, how does the IC50 read?
Answer: Its IC50 is 18300 nM.

What follows are molecules tested against Amyloid-beta precursor protein (Homo sapiens) (UniProt P05067) (assay: Inhibition of amyloid beta (1 to 42) (unknown origin) self aggregation at 10 uM incubated for 24 to 48 hrs by Thioflavin-T based fluorometric assay). Conditions: time lower […], time upper 48.0 hrs.
Amyloid-beta precursor protein (Homo sapiens), sequence (P05067 whole entry): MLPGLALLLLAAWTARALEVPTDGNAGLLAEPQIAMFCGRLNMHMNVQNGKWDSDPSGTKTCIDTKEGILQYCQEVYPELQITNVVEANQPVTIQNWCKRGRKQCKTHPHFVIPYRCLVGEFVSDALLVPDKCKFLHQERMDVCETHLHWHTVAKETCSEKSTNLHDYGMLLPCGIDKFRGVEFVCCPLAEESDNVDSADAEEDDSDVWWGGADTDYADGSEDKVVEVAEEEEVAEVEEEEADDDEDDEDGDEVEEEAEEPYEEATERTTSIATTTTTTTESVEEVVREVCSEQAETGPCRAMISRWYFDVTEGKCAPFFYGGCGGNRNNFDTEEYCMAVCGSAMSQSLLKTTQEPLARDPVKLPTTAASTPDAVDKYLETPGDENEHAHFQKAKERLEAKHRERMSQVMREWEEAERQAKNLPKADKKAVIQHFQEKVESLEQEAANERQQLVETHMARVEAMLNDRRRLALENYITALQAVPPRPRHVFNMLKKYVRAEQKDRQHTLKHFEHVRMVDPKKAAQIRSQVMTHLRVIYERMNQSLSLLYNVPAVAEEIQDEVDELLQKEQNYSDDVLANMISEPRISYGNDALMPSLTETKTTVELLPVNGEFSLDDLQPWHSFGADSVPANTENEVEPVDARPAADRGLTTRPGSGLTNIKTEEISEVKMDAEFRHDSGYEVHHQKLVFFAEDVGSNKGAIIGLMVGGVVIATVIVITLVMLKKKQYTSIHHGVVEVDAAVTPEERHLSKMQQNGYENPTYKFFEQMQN

Question: With O=S(=O)(c1ccccc1)n1ccc2c(OCCNCC3CCCNC3)cccc21 (centres undefined) as the molecule, how does the inhibition read?
Answer: Its inhibition is 27.3%.

Question: For O=S(=O)(c1ccccc1)n1ccc2c(OCCNCc3ccc4c(c3)OCCO4)cccc21, which inhibition is on record?
Answer: The inhibition was under 20%.

Question: For CCOc1ccc(CNCCOc2cccc3c2ccn3S(=O)(=O)c2ccccc2)cc1, which inhibition is on record?
Answer: The inhibition was under 20%.

Question: With CC(C)(C)OC(=O)N1CCCC(CNCCOc2cccc3c2[nH]c(=O)n3Cc2ccccc2)C1 (centres undefined) as the molecule, how does the inhibition read?
Answer: Its inhibition is 43.9%.

Question: With CN(C)c1cccc(CNCCOc2cccc3c2ccn3S(=O)(=O)c2ccccc2)c1 as the molecule, how does the inhibition read?
Answer: Its inhibition is under 20%.

Question: With CC(=O)Oc1ccc(CNCCOc2cccc3c2CCN3S(=O)(=O)c2ccccc2)cc1 as the molecule, how does the inhibition read?
Answer: The inhibition was under 20%.

Question: How did the inhibition turn out when O=S(=O)(c1ccccc1)n1ccc2c(OCCNCc3cccc(C(F)(F)F)c3)cccc21 was run?
Answer: The inhibition was under 20%.

Question: How did the inhibition turn out when Cc1cccc(CNCCOc2cccc3c2CCN3S(=O)(=O)c2ccccc2)c1 was run?
Answer: The inhibition was under 20%.

Question: Cc1cccc(CNCCOc2cccc3c2ccn3S(=O)(=O)c2cccc3ccccc23)c1 was tested. Which inhibition did it give?
Answer: Its inhibition is 23.6%.

Question: Which inhibition does the source give for O=S(=O)(c1ccccc1)n1ccc2c(OCCNCc3ccncc3)cccc21 here?
Answer: Its inhibition is under 20%.

Question: How did the inhibition turn out when O=S(=O)(c1ccccc1)n1ccc2c(N3CCN(Cc4ccccc4)CC3)cccc21 was run?
Answer: Its inhibition is under 20%.

Question: For COC(=O)c1ccc(CNCCOc2cccc3c2ccn3S(=O)(=O)c2ccccc2)cc1, which inhibition is on record?
Answer: The inhibition was under 20%.

Question: How did the inhibition turn out when COc1cccc(CNCCOc2cccc3c2ccn3S(=O)(=O)c2ccccc2)c1 was run?
Answer: Its inhibition is 27.6%.

Question: With CC(=O)Oc1ccc(CNCCOc2cccc3c2ccn3S(=O)(=O)c2cccc3ccccc23)cc1 as the molecule, how does the inhibition read?
Answer: Its inhibition is under 20%.

Question: Which inhibition does the source give for CN(CCOc1cccc2c1ccn2S(=O)(=O)c1ccccc1)Cc1ccccc1 here?
Answer: The inhibition was under 20%.

Question: O=S(=O)(c1ccccc1)n1ccc2c(OCCNCc3ccc(F)cc3)cccc21 was tested. Which inhibition did it give?
Answer: The inhibition was 40.5%.

Question: How did the inhibition turn out when O=[N+]([O-])c1ccc(CNCCOc2cccc3c2ccn3S(=O)(=O)c2ccccc2)cc1 was run?
Answer: Its inhibition is 35.1%.

Each molecule was assayed against 5-hydroxytryptamine receptor 6 (Homo sapiens, UniProt P50406) (assay: Displacement of [3H]LSD from human 5HT6 receptor expressed in CHO-K1 membrane incubated for 60 mins by solid scintillation counting analysis). Conditions: not given.
Type: cell membranes

5-hydroxytryptamine receptor 6, sequence (P50406 whole entry): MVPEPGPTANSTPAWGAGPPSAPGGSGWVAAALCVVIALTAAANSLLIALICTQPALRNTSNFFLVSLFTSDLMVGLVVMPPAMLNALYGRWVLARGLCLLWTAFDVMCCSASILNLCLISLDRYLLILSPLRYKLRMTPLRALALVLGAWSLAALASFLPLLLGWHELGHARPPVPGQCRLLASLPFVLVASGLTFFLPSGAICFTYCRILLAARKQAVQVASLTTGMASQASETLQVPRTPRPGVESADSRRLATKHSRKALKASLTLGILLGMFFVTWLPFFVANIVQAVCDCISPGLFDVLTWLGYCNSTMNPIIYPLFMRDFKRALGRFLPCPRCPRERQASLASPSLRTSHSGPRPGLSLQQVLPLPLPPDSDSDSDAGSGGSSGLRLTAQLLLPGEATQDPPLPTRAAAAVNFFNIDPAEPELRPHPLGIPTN

Question: O=S(=O)(c1ccccc1)n1ccc2c(OCCNCC3CCCNC3)cccc21 (centres undefined) was tested. Which Ki did it give?
Answer: Its Ki is 75 nM.

Question: O=S(=O)(c1ccccc1)n1ccc2c(OCCNCc3ccc4c(c3)OCCO4)cccc21 was tested. Which Ki did it give?
Answer: Its Ki is 0.5 nM.

Question: How did the Ki turn out when CCOc1ccc(CNCCOc2cccc3c2ccn3S(=O)(=O)c2ccccc2)cc1 was run?
Answer: Its Ki is 13 nM.

Question: How did the Ki turn out when CC(C)(C)OC(=O)N1CCCC(CNCCOc2cccc3c2[nH]c(=O)n3Cc2ccccc2)C1 (centres undefined) was run?
Answer: The Ki was 155 nM.

Question: How did the Ki turn out when CN(C)c1cccc(CNCCOc2cccc3c2ccn3S(=O)(=O)c2ccccc2)c1 was run?
Answer: Its Ki is 6 nM.

Question: With CC(=O)Oc1ccc(CNCCOc2cccc3c2CCN3S(=O)(=O)c2ccccc2)cc1 as the molecule, how does the Ki read?
Answer: Its Ki is 70 nM.

Question: O=S(=O)(c1ccccc1)n1ccc2c(OCCNCc3cccc(C(F)(F)F)c3)cccc21 was tested. Which Ki did it give?
Answer: The Ki was 4 nM.

Question: How did the Ki turn out when Cc1cccc(CNCCOc2cccc3c2CCN3S(=O)(=O)c2ccccc2)c1 was run?
Answer: Its Ki is 12 nM.

Question: How did the Ki turn out when Cc1cccc(CNCCOc2cccc3c2ccn3S(=O)(=O)c2cccc3ccccc23)c1 was run?
Answer: The Ki was 12 nM.

Question: With O=S(=O)(c1ccccc1)n1ccc2c(OCCNCc3ccncc3)cccc21 as the molecule, how does the Ki read?
Answer: The Ki was 3 nM.

Question: How did the Ki turn out when O=S(=O)(c1ccccc1)n1ccc2c(N3CCN(Cc4ccccc4)CC3)cccc21 was run?
Answer: Its Ki is 60 nM.

Question: COC(=O)c1ccc(CNCCOc2cccc3c2ccn3S(=O)(=O)c2ccccc2)cc1 was tested. Which Ki did it give?
Answer: The Ki was 13 nM.

Question: For COc1cccc(CNCCOc2cccc3c2ccn3S(=O)(=O)c2ccccc2)c1, which Ki is on record?
Answer: Its Ki is 3.6 nM.

Question: CC(=O)Oc1ccc(CNCCOc2cccc3c2ccn3S(=O)(=O)c2cccc3ccccc23)cc1 was tested. Which Ki did it give?
Answer: Its Ki is 24 nM.

Question: With Cc1cccc(CNCCOc2cccc3c2ccn3Cc2ccccc2)c1 as the molecule, how does the Ki read?
Answer: The Ki was 293 nM.

Question: For CN(CCOc1cccc2c1ccn2S(=O)(=O)c1ccccc1)Cc1ccccc1, which Ki is on record?
Answer: Its Ki is 27 nM.

Question: How did the Ki turn out when O=S(=O)(c1ccccc1)n1ccc2c(OCCNCc3ccc(F)cc3)cccc21 was run?
Answer: Its Ki is 6 nM.

Question: Which Ki does the source give for O=[N+]([O-])c1ccc(CNCCOc2cccc3c2ccn3S(=O)(=O)c2ccccc2)cc1 here?
Answer: The Ki was 22 nM.
